In the library only some 2.8% were active in any assay of this set; here they are far more common.
AI-2 QS mod = Vibrio harveyi AI-2 quorum sensing modulators, primary screen, JMH597 strain, luminescence/OD600 ratio | Vibrio harveyi JMH597 AI-2 luminescence/OD600 ratio, 9 h; active compounds read low; strain lacks LuxN and CqsS sensors; 0 = neutral-control median | activity change, % at 7.5 µM | 0.4% of 300,000 active | AID 2094, 2009; in the data active = activity change below about -75%, passing the limit was not always enough; inconclusive = no clear call, values can overlap the other calls;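 also: luminescence divided by OD600 gain over 9 h not by final OD600 alone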
PP1 inh = PP1-alpha phosphatase inhibitors, primary screen, counter-screen for PP5 inhibitor project, biochemical, fluorescence, OMFP substrate, single point. Serine/threonine-protein phosphatase PP1-alpha catalytic subunit (Homo sapiens), P62136. purified PP1alpha. inhibition, % at 6.7 µM. 0.9% of 320,000 active. AID 2235, 2010;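 active = inhibition above the mean inhibition of all tested compounds plus 3 SD, computed separately for each screening campaign, cut at about 15% in these data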
UBC13 inh = UBC13 polyubiquitin chain formation inhibitors, primary screen, biochemical, TR-FRET, uHTS; Ubiquitin-conjugating enzyme E2 N (Homo sapiens), P61088; inhibition, % at 20 µM; 0.47% of 330,000 active; AID 485273, 2010; in the data active = inhibition above about 45%, passing the limit was not always enough; inconclusive = no clear call, values can overlap the other calls
pCIP destab = p/CIP-EGFP fusion destabilizers, primary screen, fluorescence, F442A cells; 16 h; decrease of EGFP signal, % at 10 µM; 0.01% of 290,000 active; AID 1984, 2009;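 active = EGFP signal decrease of at least 30% at 10 µM or well 3 SD below plate mean, unless failing retest; inactive = the rest, including hits failing retest or dose response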
Target sequence (Q05BA5 1-1403): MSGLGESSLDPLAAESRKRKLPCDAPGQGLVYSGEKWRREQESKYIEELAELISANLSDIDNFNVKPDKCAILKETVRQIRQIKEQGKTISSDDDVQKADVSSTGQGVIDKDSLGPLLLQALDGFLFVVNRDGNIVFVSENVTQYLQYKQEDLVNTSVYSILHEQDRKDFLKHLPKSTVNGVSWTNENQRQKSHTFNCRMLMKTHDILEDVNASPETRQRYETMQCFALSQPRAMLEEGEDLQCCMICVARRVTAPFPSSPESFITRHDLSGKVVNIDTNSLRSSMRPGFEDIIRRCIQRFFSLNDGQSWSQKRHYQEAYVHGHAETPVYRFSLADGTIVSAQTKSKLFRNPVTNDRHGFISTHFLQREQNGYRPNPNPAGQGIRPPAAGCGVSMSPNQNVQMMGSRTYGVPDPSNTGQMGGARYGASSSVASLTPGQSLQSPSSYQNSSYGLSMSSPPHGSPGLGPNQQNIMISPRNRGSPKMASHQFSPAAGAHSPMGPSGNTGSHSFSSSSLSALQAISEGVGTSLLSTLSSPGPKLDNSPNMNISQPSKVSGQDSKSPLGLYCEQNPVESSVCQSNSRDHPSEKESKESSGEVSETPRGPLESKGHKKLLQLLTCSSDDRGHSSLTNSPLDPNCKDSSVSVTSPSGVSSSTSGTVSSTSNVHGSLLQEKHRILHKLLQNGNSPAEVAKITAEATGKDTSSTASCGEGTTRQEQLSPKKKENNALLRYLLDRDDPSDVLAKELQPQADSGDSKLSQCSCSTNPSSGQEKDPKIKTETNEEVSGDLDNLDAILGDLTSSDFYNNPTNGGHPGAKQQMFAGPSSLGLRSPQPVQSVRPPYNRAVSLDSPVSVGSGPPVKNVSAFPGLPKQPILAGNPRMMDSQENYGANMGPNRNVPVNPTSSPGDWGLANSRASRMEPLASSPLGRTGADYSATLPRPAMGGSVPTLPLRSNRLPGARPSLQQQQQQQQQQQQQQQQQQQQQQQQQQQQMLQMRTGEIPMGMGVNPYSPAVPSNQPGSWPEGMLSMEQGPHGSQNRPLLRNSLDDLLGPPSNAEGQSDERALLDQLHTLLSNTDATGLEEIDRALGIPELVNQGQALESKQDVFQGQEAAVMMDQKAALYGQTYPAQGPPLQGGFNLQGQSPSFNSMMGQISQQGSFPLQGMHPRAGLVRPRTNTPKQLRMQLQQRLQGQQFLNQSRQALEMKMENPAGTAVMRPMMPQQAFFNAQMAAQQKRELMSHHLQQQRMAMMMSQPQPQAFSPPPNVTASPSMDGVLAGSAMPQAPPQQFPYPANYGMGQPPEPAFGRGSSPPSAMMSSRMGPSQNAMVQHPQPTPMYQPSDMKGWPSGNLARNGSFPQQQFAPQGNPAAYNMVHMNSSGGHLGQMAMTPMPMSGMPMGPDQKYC
T cruzi repl = inhibitors of intracellular T. cruzi growth, primary screen, luminescence, NIH3T3 host cells. T. cruzi beta-gal in NIH3T3, 90 h. inhibition, % (no concentration beside the values). 1.4% of 300,000 active. AID 1885, 2009;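 active = mean inhibition across valid replicates above about 55%, limit read from the data; inconclusive = mean below that limit but half or more replicates reach it; inactive = mean below it, under half of replicates reach it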;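 also: signal also drops with host cell toxicity which is not excluded here; higher percent means less beta-gal luminescence so fewer parasites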
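Read-out: Parasite load inhibition, % | Test system: Mouse NIH/3T3 fibroblasts infected with β-gal-expressing T. cruzi Tulahuen C4 | Amount: 5,000 cells/well | Medium: DMEM, 2% fetal bovine serum | Signal: GalScreen β-gal luminescence, detergent lysis, 60 min | Timing: 3 h attach, ≥90 h co-culture | Also added: Tulahuen C4 trypomastigotes, 5000/well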
Casp3 counter = CASP3 inhibitor validation, counterassay for project on UBE2N polyubiquitination blockers, biochemical, one dose | 4% of 1,400 active | shares compounds with UBC13 inh | Recombinant caspase-3, Caspase-Glo 3/7 luminescence, 60 min | inhibition, % at 20 µM;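 active = mean inhibition across replicates above about 26%, limit read from the data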
UBC13 conf = UBC13 polyubiquitination inhibitors, single-point retest, confirmation, biochemical, TR-FRET, single concentration; inhibition, % at 10 µM; 68% of 1,400 active; AID 488859, 2010; shares compounds with UBC13 inh; in the data active = inhibition above about 45%; inconclusive = no clear call, values can overlap the other calls
A number is an active result.

`O=C(NC1(C(F)(F)F)OCCO1)c1ccc(F)cc1` gave AI-2 QS mod inactive, PP1 inh inactive, UBC13 inh inactive, pCIP destab inactive and T cruzi repl inactive.
For CCOC(=O)c1sc(NC(=O)Nc2ccccc2)cc1C the results were AI-2 QS mod inactive, PP1 inh inactive, UBC13 inh inactive, pCIP destab inactive and T cruzi repl inactive.
COc1cc(OC)nc(/N=C/N(C)C)n1 was read as pCIP destab inactive.
Screening O=C(CCC1CCCCC1)Nc1nnc(C(F)(F)F)s1 returned AI-2 QS mod inactive, UBC13 inh inactive, pCIP destab inactive and T cruzi repl inactive.
Screening CCCC[C@@H]1CNCCN1CCc1cc(C(F)(F)F)cc(C(F)(F)F)c1 returned AI-2 QS mod inactive, PP1 inh inactive, UBC13 inh 55, T cruzi repl inactive, Casp3 counter inactive and UBC13 conf inactive.
For O=C(Cn1cc(C(=O)c2cccs2)c2ccccc21)NC1CCCCC1 the results were AI-2 QS mod inactive, PP1 inh inactive, UBC13 inh 61.2, pCIP destab inactive, T cruzi repl inactive, Casp3 counter inactive and UBC13 conf inactive.
`Cc1ccc(C(=O)Nn2cnnc2)cc1S(=O)(=O)N1CCOCC1` gave AI-2 QS mod inactive, PP1 inh inactive, UBC13 inh inactive, pCIP destab inactive and T cruzi repl inactive.
Screening Cc1cccc2c1-c1sc(C(=O)NCCCN3CCCC(C)C3)cc1CO2 (stereo unspecified) returned AI-2 QS mod inactive, PP1 inh inactive, UBC13 inh 67, pCIP destab inactive, T cruzi repl inactive, Casp3 counter inactive and UBC13 conf 97.
COc1cccc(/C=N\NC(=O)c2sc(N)nc2C)c1OC was read as AI-2 QS mod inactive, PP1 inh inactive, UBC13 inh 105, pCIP destab inactive, T cruzi repl inactive, Casp3 counter inactive and UBC13 conf 110.
`OCCN(CC#CCn1c2ccccc2c2ccccc21)CCO` gave AI-2 QS mod inactive, PP1 inh inactive, UBC13 inh inactive, pCIP destab inactive and T cruzi repl inactive.
`Cc1ccc(NC(=O)C2=CC=CN3CCS(=O)(=O)N=C23)cc1` gave PP1 inh inactive and UBC13 inh inactive.
N#Cc1nc(-c2cccc3ccccc23)oc1NCCN1CCCCC1 was read as AI-2 QS mod inactive, PP1 inh inactive, UBC13 inh 71.2, pCIP destab inactive, T cruzi repl inactive, Casp3 counter inactive and UBC13 conf 91.4.
For CCOc1ccc(NC(=O)CCCOc2cc(=O)n(C)c3ccccc23)cc1 the results were AI-2 QS mod inactive, PP1 inh inactive, UBC13 inh 73.8, pCIP destab inactive, T cruzi repl inactive, Casp3 counter inactive and UBC13 conf 76.1.
For CCc1cccc2c(C(=O)C(NC(C)CC)c3ccccc3)c[nH]c12 (stereo unspecified) the results were AI-2 QS mod inactive, PP1 inh inactive, UBC13 inh 79.2, pCIP destab inactive, T cruzi repl inactive, Casp3 counter inactive and UBC13 conf 101.3.
CC(=O)Nc1ccc(NC(=O)CSc2ncc(C(=O)Nc3ccc(Cl)cc3)c(=O)n2C)cc1 was read as AI-2 QS mod inactive, PP1 inh inactive, UBC13 inh 55, T cruzi repl inactive, Casp3 counter 97 and UBC13 conf inactive.
O=C(NC1CCCC1)C(c1ccncc1)N(C(=O)c1csnn1)C1CCCC1 (stereo unspecified) was read as AI-2 QS mod inactive, PP1 inh inactive, UBC13 inh inactive, pCIP destab inactive and T cruzi repl inactive.
For O=C(CNC(=O)c1ccc(-c2ccccc2)cc1)Nc1ccc(S(=O)(=O)Nc2ncccn2)cc1 the results were AI-2 QS mod inactive, PP1 inh inactive, UBC13 inh inactive, pCIP destab inactive and T cruzi repl inactive.
For CCCCCOc1ccc(Br)cc1/C(C)=N/NC1=NCCN1 the results were AI-2 QS mod inactive, PP1 inh 17, UBC13 inh 58, pCIP destab inactive, T cruzi repl 55, Casp3 counter inactive and UBC13 conf 64.
`Brc1cc(Cc2nnc(-c3ccccc3)o2)c(Br)s1` gave AI-2 QS mod inactive, PP1 inh inactive, UBC13 inh inactive, pCIP destab inactive and T cruzi repl inactive.
CN(C)CCOC(=O)c1ccc2[nH]c3c(c2c1)CSCC3 was read as AI-2 QS mod inactive, PP1 inh inactive, UBC13 inh 62, pCIP destab inactive, T cruzi repl inactive, Casp3 counter inactive and UBC13 conf 53.
Cc1ccc(-c2nnc(OCC3CCCO3)c3ccccc23)cc1 (stereo unspecified) was read as AI-2 QS mod inactive, PP1 inh inactive, UBC13 inh inactive, pCIP destab inactive and T cruzi repl inactive.
Screening CCN(CC)S(=O)(=O)c1ccc(NC(=O)[C@@H](NC(=O)c2cc(OC)cc(OC)c2)C(C)C)cc1 returned AI-2 QS mod inactive, PP1 inh inactive, UBC13 inh inactive, pCIP destab inactive and T cruzi repl inactive.
CCN1C(N(C)CCc2c[nH]c3ccccc23)=N[C@@H](c2cccc(C(F)(F)F)c2)C(C(=O)OC)=C1C was read as UBC13 inh 60, Casp3 counter inactive and UBC13 conf 49.
`Cc1ccccc1-n1ncc2c1CC(C)(C)CC2NC(=O)CCN1Cc2ccccc2C1=O` (stereo unspecified) gave AI-2 QS mod inactive, PP1 inh inactive, UBC13 inh inactive, pCIP destab inactive and T cruzi repl inactive.
Screening CCCC[C@@H](CN[C@H](C)CNC)NCC1CCC(C(C)(C)C)CC1 (stereo partly specified) returned AI-2 QS mod inactive, PP1 inh inactive, UBC13 inh 61, pCIP destab inactive, T cruzi repl inactive, Casp3 counter inactive and UBC13 conf inactive.

Screening results (PubChem BioAssay)
